Laboratory results taken from ChEMBL document CHEMBL3861952, “Donepezil-like multifunctional agents: Design, synthesis, molecular modeling and biological evaluation” (Eur J Med Chem, 2016).
Activity calls are given as the source filed them. The calls are words filed in the database; no cut-off is given here.

How the values were obtained:
[1] = Antioxidant activity of the compound assessed as AAPH radical scavenging activity measured as trolox equivalent at 0.1 to 1 uM preincubated for 15 mins with fluorescein followed by addition of AAPH measured every min for 1 hr by oxygen radical absorbance capacity assay; assay type: functional
Method in brief: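 ORAC: compound diluted in 75 mM PBS pH 7.4 (0.1–1 μM) and pre-incubated 15 min at 37 °C with 70 nM fluorescein. 12 mM AAPH then added and fluorescence (ex 485/em 520) read every minute for 1 h. Net area under the decay curve converted against a trolox standard curve; melatonin as reference.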

Homo sapiens [2] = organism: Homo sapiens; assay: Selectivity ratio of IC50 for human recombinant AChE to IC50 for human recombinant BuChE
Homo sapiens [3] = organism: Homo sapiens; assay: Selectivity index, ratio of IC50 for human recombinant MAOB to IC50 for human recombinant MAOA
Method in brief: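 Separate 30 min pre-incubations at 37 °C of serial inhibitor dilutions with recombinant human MAO-A (360 mU/mL) or MAO-B (67.5 mU/mL). Then 1 mM p-tyramine with HRP/Amplex UltraRed added, pH 7.4, and fluorescence followed ≥1 h. Index taken as IC50(MAO-B)/IC50(MAO-A); ≥3 experiments in triplicate.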

[4] = Antioxidant activity of the compound assessed as DPPH radical scavenging activity after 60 mins by spectrophotometric method; assay type: functional
Method in brief: (§1)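 DPPH scavenging: mixture shaken vigorously and left 60 min. Absorbance at 517 nm read and % activity calculated; trolox as comparator. Three replicates averaged.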

[5] = Antioxidant activity of the compound assessed as inhibition of Cu2+/ascorbic acid-induced H2O2 production at 0.1 to 1 uM after 10 mins by horse-radish peroxidase/amplex red-based fluorometric method; assay type: functional
Method in brief: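 H2O2 generated by 0.2 μM Cu(II) plus 10 μM ascorbic acid, incubated 10 min at room temperature with varying compound concentrations. HRP/Amplex Red mixture then added to quantify H2O2 formed.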

[6] = Antioxidant activity of the compound assessed as time required to induce AAPH-mediated linoleic acid peroxidation (reference value: 40 to 60 mins); assay type: functional
[7] = Antioxidant activity of the compound assessed as DPPH radical scavenging activity at 50 uM after 60 mins by spectrophotometric method; assay type: functional; method in brief: as §1

SMILES	Ratio IC50 (Homo sapiens [2])	Ratio IC50 (Homo sapiens [3])	further results
COc1ccc2[nH]cc(CCNC(C)=O)c2c1	–	–	Activity [1]: 2.51 equiv
C#CCN(CCCC1CCN(Cc2ccccc2)CC1)Cc1ccc2cccc(O)c2n1	65	> 2.7	–
C#CCN(Cc1ccc2cccc(O)c2n1)CC1CCN(Cc2ccccc2)CC1	152	> 2.2	–
C#CCN(Cc1ccc2cccc(O)c2n1)C(C#N)CCC1CCN(Cc2ccccc2)CC1 (stereo not given)	0.7	> 9.9	Activity [4]: Dose-dependent effect; Activity [1]: 1.12 equiv; inhibition [5]: Active; TIME [6]: 0.833 to 1 h
C#CCN(CCC1CCN(Cc2ccccc2)CC1)Cc1ccc2cccc(O)c2n1	52	> 2.8	–
C#CCN(Cc1ccc(O)c2ncccc12)C(C#N)CCC1CCN(Cc2ccccc2)CC1 (stereo not given)	–	1.8	–
C#CCN(Cc1ccc2cccc(O)c2n1)C(C#N)C1CCN(Cc2ccccc2)CC1 (stereo not given)	2140	> 9.8	–
Cc1c(C)c2c(c(C)c1O)CCC(C)(C(=O)O)O2 (stereo not given)	–	–	TIME [6]: 1.67 to 2 h; Activity [7]: Active
C#CCN(Cc1ccc2cccc(O)c2n1)C(C#N)CC1CCN(Cc2ccccc2)CC1 (stereo not given)	1650	> 8.2	–
